Data taken from PMC2947312 (Neuron, 2010).

How the values were obtained:
[1] = test system: Aβ42, Aβ40 and Aβtotal produced by SH-SY5Y-APP cells; assay: SH-SY5Y-APP cell-based Aβ assay; design: species or system human
How it was run: (§1)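 Stable lines: CHO-APPswe is CHO transfected with human APP695 carrying the Swedish double mutation (670/671 K/M to N/L). SH-SY5Y-APP is human neuroblastoma SH-SY5Y transfected with wild-type human APP751. Secreted Aβ40, Aβ42 and Aβtotal were measured in conditioned medium by mAb-specific sandwich ELISAs. Cytotoxicity was checked by Alamar Blue at the same compound concentrations, up to a maximum of 30 μM.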

[2] = test system: Aβ42, Aβ40 and Aβtotal produced by CHO-APPswe cells; assay: CHO-APPswe cell-based Aβ assay; design: species or system Chinese hamster
How it was run: as §1

[3] = test system: Aβ peptide variants from CHO-APPswe cells; assay: SELDI-TOF MS of Aβ peptide variants in CHO-APPswe conditioned medium; format: cell-based, Chinese hamster; settings: 1 μM
How it was run: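 CHO-APPswe cells were treated with vehicle, reference γ-secretase inhibitor (1 µM) or test compound (1 µM). Conditioned medium was immunoprecipitated with anti-Aβ17-24 mAb 4G8. Ciphergen chips were prepared from the medium and analysed by SELDI-TOF mass spectrometry to profile Aβ peptide variants.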

[4] = test system: Aβ peptides secreted from Tg 2576 primary mixed brain cultures; assay: Aβ peptides in Tg 2576 mixed brain cultures; format: cell-based, mouse; settings: Tg 2576 MBCs
How it was run: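 Neuronal cultures came from E17 Tg 2576 embryo brains, grown 6 days, then treated 18 h in triplicate wells at 10 concentrations in 3-fold dilution steps. Vehicle (PEG-400:H2O 80:20 v/v) was the negative control and BMS-299897 the positive control. Aβ38 was read by Meso Scale assay; Aβ40, Aβ42 and Aβtotal by mAb sandwich ELISA. Variants were resolved by anti-Aβ immunoprecipitation, tris-glycine gel electrophoresis and immunoblotting.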

[5] = test system: γ-secretase-mediated ε-site processing of Notch (NΔE); assay: NICD formation in HEK-APP-NΔE_7-4 cells; format: cell-based, human; settings: NΔE Notch/APP co-transfected cell line; DAPT 1 μM
How it was run: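 HEK293 cells doubly transfected with APP and Notch NΔE were treated overnight with test compound, 1 μM DAPT, or 0.2% v/v DMSO vehicle. Conditioned medium was collected, cell lysates were prepared, and anti-NICD immunoblots were run with GAPDH as a control. NICD was quantified by laser scanning densitometry against a half-volume vehicle sample.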

[6] = test system: γ-secretase (AICD, Aβ42 and Aβ40 formation from APP-CTFs); assay: Cell-free assay of AICD and Aβ formation, CHO-APPswe membranes; format: biochemical, Chinese hamster; settings: DAPT 1 μM, Compound 3 over a broad range of concentrations
How it was run: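 CHO-APPswe membrane preparations were incubated cell-free with vehicle (0.2% DMSO), 1 μM DAPT, or a range of test compound concentrations. AICD (ε-site) and Aβ42/Aβ40 (γ-site) formation were measured in parallel from the same preparations, semi-quantitatively. Data are mean ± SEM, n ≥ 3.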

| SMILES | effect on Aβ42, Aβ40 and Aβtotal peptide levels [1] | effect on Aβ42, Aβ40 and Aβtotal peptide levels [2] | effect on Aβ peptide variants (SELDI-TOF MS) [3] | effect on Aβ42, Aβ40, Aβ38 and Aβtotal (Meso Scale ELISAs) ([4]; 18 h) | effect on Aβ peptide variants (IP/immunoblot) ([4]; BMS-299897 1 μM) | effect on NICD formation [5] | effect on AICD formation [6] |
| --- | --- | --- | --- | --- | --- | --- | --- |
| C[C@H](c1ccc(F)cc1CCCC(=O)O)N(c1cc(F)ccc1F)S(=O)(=O)c1ccc(Cl)cc1 [BMS-299897] | equivalently inhibited Aβ42, Aβ40 and Aβtotal peptide production | equivalently inhibited Aβ42, Aβ40 and Aβtotal peptide production | reduced the levels of all Aβ peptide variants to baseline levels | dose-dependent decrease in Aβ42, Aβ40, Aβ38 and Aβtotal levels | reduced the levels of all Aβ variants (Aβ37, Aβ38, Aβ40 and Aβ42) to undetectable levels |  |  |
| C[C@H](NC(=O)Cc1cc(F)cc(F)c1)C(=O)N[C@H](C(=O)OC(C)(C)C)c1ccccc1 [DAPT, N-[N-(3,5-difluorophenacetyl)-L-alanyl]-S-phenylglycine t-butyl ester] |  |  |  |  |  | prevented NICD production entirely | totally inhibited |
